Screening data deposited in PubChem BioAssay by several laboratories.
SUMO HTRF inh: inhibitors of in vitro SUMOylation cascade, primary screen, biochemical, HTRF, uHTS. SUMO-conjugating enzyme UBC9 (Homo sapiens), P63279. HTRF SUMOylation assay, SAE1/SAE2 + UBC9. inhibition, % at 35 µM. 290,000 compounds, 0.36% hits. AID 2006, 2009; in the data active = inhibition above about 50%, passing the limit was not always enough
Target sequence (P63279 whole entry, looked up): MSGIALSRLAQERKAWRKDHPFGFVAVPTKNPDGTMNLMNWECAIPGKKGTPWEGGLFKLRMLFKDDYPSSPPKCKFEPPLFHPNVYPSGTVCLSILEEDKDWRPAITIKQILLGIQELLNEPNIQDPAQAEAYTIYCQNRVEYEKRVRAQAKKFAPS
PfM18AAP inh-1: PfM18AAP inhibitors, malaria aminopeptidase, primary screen, biochemical, QFRET, recombinant enzyme. M18 aspartyl aminopeptidase (Plasmodium falciparum 3D7). H-Glu-NHMec fluorogenic cleavage. inhibition, % at 7.35 µM. 290,000 compounds, 1.2% hits. AID 1822, 2009;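 active = inhibition above the campaign mean inhibition over all tested compounds plus 3 SD, cut at about 28% in these data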;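 also: 0% = plate median of test compound wells and 100% = 2 mM ZnCl2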
A3G deaminase: APOBEC3G DNA deaminase inhibitors, primary screen, biochemical, fluorescence, single-stranded DNA substrate, uHTS. recombinant A3G, ssDNA deamination FAM/TAMRA fluorescence. DNA dC->dU-editing enzyme APOBEC-3G (Homo sapiens), Q9HC16. inhibition, % at 20 µM. 330,000 compounds, 0.28% hits. AID 493012, 2011;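 active = inhibition of at least 40% at 20 µM, with no more than 30% in the related APOBEC3A deaminase screen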;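 also: plate controls were DMSO wells with A3G for no effect and wells lacking A3G enzyme for full effect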
PfG6PD inh: PfG6PD enzyme inhibitors, primary screen, biochemical, fluorescence intensity, uHTS; glucose-6-phosphate dehydrogenase-6-phosphogluconolactonase (Plasmodium falciparum 3D7); inhibition, % at 20 µM; PfGluPho enzyme, NADPH resazurin-diaphorase fluorescence; AID 504690, 2011; 350,000 compounds, 0.78% hits;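 active = inhibition reaching at least a set limit at 20 µM in the primary screen, cut at about 59% in these data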;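 also: 0% = DMSO wells with substrate and 100% = DMSO wells lacking glucose-6-phosphate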
A3A deaminase: APOBEC3A ssDNA deaminase inhibitors, primary screen, selectivity assay for APOBEC3G inhibitor project, biochemical, FAM/TAMRA oligo cleavage fluorescence; recombinant A3A, FAM/TAMRA ssDNA deamination fluorescence; inhibition, % at 20 µM; 330,000 compounds, 0.41% hits; AID 493011, 2011;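 active = at least 40% inhibition at 20 µM here, with at most 30% in a related deaminase screen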;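 also: plate controls were A3A with DMSO for no effect and wells lacking A3A enzyme for full effect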
Target sequence (P31941 whole entry, looked up): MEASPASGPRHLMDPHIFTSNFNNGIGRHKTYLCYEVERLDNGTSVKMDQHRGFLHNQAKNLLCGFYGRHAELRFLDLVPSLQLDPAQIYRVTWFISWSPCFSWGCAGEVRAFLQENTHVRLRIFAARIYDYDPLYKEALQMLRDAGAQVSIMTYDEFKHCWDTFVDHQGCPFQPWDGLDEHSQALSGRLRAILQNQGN
HKDC1 inh: HKDC1 hexokinase inhibitors, primary screen, biochemical, fluorescence, uHTS | 340,000 compounds, 0.16% hits | inhibition, % at 20 µM | Q2TB90 | recombinant HKDC1, G6PDH/diaphorase resazurin coupled fluorescence;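 active = inhibition above about 35% when tested at 20 µM, limit read from the data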;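 also: plate controls were DMSO wells with enzyme for no effect and DMSO wells lacking enzyme for full effect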
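Material: recombinant HKDC1 hexokinase; Amount: HKDC1 at 5 µg/mL; Medium: Tris pH 8.0 buffer with MgCl2, Tween-20, BSA, BME; Schedule: 90 min reaction incubation at room temperature, dark; Technique: coupled resazurin fluorescence, excitation 525 nm, emission 613 nm.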
PfM18AAP inh-2: PfM18AAP inhibitors, malaria aminopeptidase, confirmation, biochemical, QFRET, recombinant enzyme, triplicate; shares compounds with PfM18AAP inh-1; H-Glu-NHMec fluorogenic cleavage; inhibition, % at 7.35 µM; 2,400 compounds, 28% hits; AID 2170, 2009;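 active = mean inhibition over replicate wells above the hit cutoff set for the earlier primary screen, cut at about 29% in these data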;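 also: 0% = median of test compound wells and 100% = 2 mM ZnCl2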
CTSL1 confirm: cathepsin L1 inhibitors, retest, confirmation, counter-screen for PFM18AAP inhibitor project, biochemical, QFRET, triplicate | shares compounds with PfM18AAP inh-1 | purified cathepsin L1, Z-Leu-Arg-MCA fluorescence | inhibition, % at 5.96 µM | 2,400 tested, under 10 active | AID 2178, 2009;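 active = average inhibition across replicates above the hit cutoff set in the earlier primary screen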;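 also: 0% = median of test compound wells and 100% = Z-Phe-Ala-diazomethylketone 1 µM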
* hit, by the source's call; . = not tested or not shown. Shown are actives, neighbours in structure and some others; about 2.4% of the full set was active somewhere.

SMILES	SUMO HTRF inh	PfM18AAP inh-1	A3G deaminase	PfG6PD inh	A3A deaminase	HKDC1 inh	PfM18AAP inh-2	CTSL1 confirm
NS(=O)(=O)c1ccc(NC(=S)NCc2ccc(Cl)cc2)cc1	-18	35*	19	56	-1	-7	11	2
Oc1ccc2c(c1)C1CCCC1(N1CCOCC1)O2 (stereo not given)	13	36*	2	14	8	7	-17	-4
Cc1cc(N/N=C/c2ccccc2O)nc(-c2ccccc2O)n1	0	42*	-5	18	-4	-8	40*	9
O=C(Nn1c(O)c(C=C2N=c3ccccc3=N2)sc1=S)c1ccccc1	-19	56*	-7	-6	-2	13	-4	-2
Cc1ccc(C(=O)/C=C/c2c[nH]c3ccccc23)cc1	-22	-2	-5	34	-1	-6	.	.
Cc1c(CCC(C)C)c(-n2ccnc2C)n2c(nc3ccccc32)c1C#N	14	-3	0	-9	-1	2	.	.
CCC(C)Sc1ccc([C@H]2N[C@@](C)(C(=O)OC)[C@H]3C(=O)N(C)C(=O)[C@@H]23)cc1OC (stereo not given in full)	.	.	-8	5	-2	-2	.	.
Cc1cccc(Nc2nc(-c3c(C)nc4ccccn34)cs2)c1	-24	5	2	45	-1	-16	.	.
Cc1sc(NC(=O)C2CCCCC2C(=O)O)c(C(N)=O)c1C (stereo not given)	13	36*	-2	3	4	-4	-56	-1
N#C/C(=C\c1coc2ccc(O)cc2c1=O)C(=O)Nc1nc2ccccc2s1	4	51*	-13	4	12	33	-15	-3
NS(=O)(=O)c1ccc(NNC(=O)c2cccs2)cc1	13	55*	-1	-9	-1	1	36*	2
N=c1c(C(=O)NCc2ccco2)cc2c(=O)n3ccccc3nc2n1C1CCCC1	35	36*	7	10	3	-3	-31	0
COc1ccc(NC(=O)c2ccccc2NC(=O)c2ccco2)cc1	25	-5	-8	5	-1	2	.	.
COc1cccc2sc(NNC(=O)C3=COCCO3)nc12	-5	43*	-10	3	-4	-6	26	-1
CC(C)Nc1nc(NC(C)C)nc(N(C)N)n1	-1	48*	-1	-12	1	0	40*	-5
Nc1ccc(C(=O)N/N=C/c2cn(Cc3ccc(F)cc3)c3ccccc23)cc1	-20	-15	0	8	3	3	.	.
CC(=O)Nc1ccc(OC(=O)Cc2ccc(Cl)cc2)cc1	-2	3	10	-16	1	5	.	.
S=c1nc(C2CCCCC2)n(-c2ccccc2)[nH]1	-1	35*	9	55	-5	-2	3	-4
C/C(=N\NC(=O)COc1ccccc1)c1ccc(O)cc1	28	1	-4	-10	-6	1	.	.
O=C1c2ccccc2C(=O)N1S(=O)(=O)c1ccccc1	5	-2	-4	1	0	-2	.	.
CCc1cccc2c(C(=O)COC(=O)/C=C/c3ccccc3OC)c[nH]c12	-15	-5	-2	-6	0	-8	.	.
CC(C)c1nnc(NC(=O)CSc2nnc(-c3ccco3)o2)s1	26	11	-6	32	2	-4	.	.
O=c1[nH]c2cc3c(cc2cc1CN(CCN1CCOCC1)C(=S)NCC1CCCO1)OCO3 (stereo not given)	4	41*	-9	-1	-1	-8	-36	0
CCc1c(C)[nH]n(-c2ccc(Oc3ccccc3)c(S(=O)(=O)O)c2)c1=O	17	1	11	-20	25	2	.	.
CC(=O)c1c(O)cc(C)n(Nc2nc(C)cc(C)n2)c1=O	-18	34*	-3	-20	-4	-7	-28	2
SMILES	SUMO HTRF inh	PfM18AAP inh-1	A3G deaminase	PfG6PD inh	A3A deaminase	HKDC1 inh	PfM18AAP inh-2	CTSL1 confirm
C=CCc1c(C)nc(-c2ccccc2)nc1N/N=C(\C)c1ccccc1	7	37*	-6	14	-1	-2	-27	0
CC1CC(C)CN(S(=O)(=O)c2ccc(NN)nc2)C1 (stereo not given)	2	46*	-6	-6	0	-5	33*	1
O=C(CCCN1C(=O)/C(=C\c2ccco2)SC1=S)Nc1ccc(O)cc1C(=O)O	.	8	86	-2	100	15	.	.
CCC1(C)Cc2c(C#N)c(N)sc(=S)c2CO1 (stereo not given)	12	7	17	32	-1	10	.	.
CN1/C(=C/C(=O)c2cccs2)Sc2ccccc21	12	49*	1	.	-2	.	-16	1
CC(Sc1nc(C(C)(C)C)cc(-c2ccccc2)c1C#N)C(=O)Nc1ccccc1 (stereo not given)	4	33*	16	46	-1	-7	-18	-1
CC(=O)C[C@H]1c2cc(C(F)(F)F)ccc2S(=O)(=O)N1c1ccccc1	.	.	-5	-14	-2	4	.	.
Cc1cc(C)nc(SCSc2nc(C)cc(C)n2)n1	7	-1	.	-14	.	-5	.	.
COc1cc(/C=N/Nc2nc(C)nc3c2cnn3-c2ccccc2)ccc1O	27	33*	.	5	.	3	-26	0
Cc1cc(C(=O)CSc2ncn[nH]2)c(C)n1-c1cccc(S(=O)(=O)N2CCOCC2)c1	6	46*	-4	7	5	-7	24	5
Cc1ccc(NC(=O)C2CCN(S(=O)(=O)c3ccc4c(c3)OCCO4)CC2)c(O)c1	.	.	-2	13	1	-3	.	.
Cc1ccc(NC(=O)C2=C(O)c3sccc3N(C)S2(=O)=O)cc1	-5	-7	1	-18	1	2	.	.
NNc1nc(-c2ccccc2Cl)c2cc(Br)ccc2n1	-10	32*	-5	12	-4	9	-15	8
FC(F)(F)c1nc2nc(Cl)c(Cl)nc2[nH]1	.	.	.	-1	.	.	.	.
Cc1ccc(Cl)c(OCC(=O)OCC(=O)c2ccc[nH]2)c1	.	.	3	0	-3	-4	.	.
